Laboratory results taken from PMC9073044 (Saudi Journal of Biological Sciences, 2021).
Structures can show the parent of a compound that is named as a salt.

Legend:
[1] = Caco-2 cells monolayer transport study; type: in vitro ADME; details: human
How it was run: (§1)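 Caco-2 cells seeded at 1 × 10^5/cm2 on 0.33 cm2 transwell inserts and grown 21 days in DMEM with 20% FBS; TEER >300 Ω•cm2. Monolayers were preincubated 30 min in 37 ℃ HBSS with 10 mM HEPES. Test compound at 12, 120 and 1200 μg/mL was run bidirectionally, ± GF120918, for 2 h. […] Lucifer yellow (20 μg/mL, AP→BL, fluorescence) checked tight junctions.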

[2] = system: Caco-2 cells monolayer; experiment: Caco-2 cells monolayer transport study; type: in vitro ADME
How it was run: as §1

[3] = Cytotoxicity by MTT assay; type: cell-based; details: human, Caco-2 cells
How it was run: (§2)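 MTT assay: Caco-2 cells seeded at 5 × 10^3 per well in 96-well plates and incubated 24 h. Medium was replaced with test compound (12, 120 or 1200 μg/mL) for 24 h. MTT was then added for 4 h, the supernatant removed, formazan dissolved in DMSO, and absorbance read at 630 nm.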

[4] = system: Caco-2 cells; experiment: Cytotoxicity by MTT assay; type: cell-based; details: lamivudine 12, 120 and 1200 μg/mL, 24 h
How it was run: as §2

[5] = system: rats intestine; experiment: In-situ single-pass intestinal perfusion; type: in vivo, SD rats
[6] = ref Du et al., 2019, Yuen et al., 1995; cited from earlier work
[7] = system: human DNA polymerase; details: ref Reis et al., 2013; cited from earlier work
[8] = Caco-2, with GF120918 (elacridar), 10 μM

With `Nc1nc2c(ncn2COCCO)c(=O)[nH]1` [Acyclovir] the Papp A→B at 2 h ([1]; Caco-2) was 0.081 ± 0.011 ×10⁻⁶ cm/s.

Compound `C[C@H]1O[C@@H](O[C@H]2[C@@H](O)C[C@H](O[C@H]3[C@@H](O)C[C@H](O[C@H]4CC[C@@]5(C)[C@H](CC[C@@H]6[C@@H]5C[C@@H](O)[C@]5(C)[C@@H](C7=CC(=O)OC7)CC[C@]65O)C4)O[C@@H]3C)O[C@@H]2C)C[C@H](O)[C@@H]1O` [Digoxin] has a Papp A→B at 2 h ([1]; Caco-2) of 0.09 ± 0.005 ×10⁻⁶ cm/s, a Papp B→A at 2 h, 30 μg/mL ([1]; Caco-2) of 11.9 ± 0.312 ×10⁻⁶ cm/s and an efflux ratio at 2 h, 30 μg/mL ([1]; Caco-2) of 133. It also gave a Papp A→B at 2 h, 30 μg/mL [1, 8] of 3.59 ± 0.128 ×10⁻⁶ cm/s, a Papp B→A at 2 h, 30 μg/mL [1, 8] of 5.15 ± 0.058 ×10⁻⁶ cm/s and an efflux ratio at 2 h, 30 μg/mL [1, 8] of 1.43.

`Nc1ccn([C@@H]2CS[C@H](CO)O2)c(=O)n1` [Lamivudine] gave a Papp A→B at 2 h, 12 μg/mL ([1]; Caco-2) of 0.296 ± 0.005 ×10⁻⁶ cm/s, a Papp A→B at 2 h, 120 μg/mL ([1]; Caco-2) of 0.297 ± 0.015 ×10⁻⁶ cm/s and a Papp A→B at 2 h, 1200 μg/mL ([1]; Caco-2) of 0.285 ± 0.011 ×10⁻⁶ cm/s. For the same compound, the Papp B→A at 2 h, 12 μg/mL ([1]; Caco-2) was 0.788 ± 0.044 ×10⁻⁶ cm/s, the Papp B→A at 2 h, 120 μg/mL ([1]; Caco-2) was 0.77 ± 0.027 ×10⁻⁶ cm/s and the Papp B→A at 2 h, 1200 μg/mL ([1]; Caco-2) was 0.737 ± 0.009 ×10⁻⁶ cm/s. It also gave a Papp A→B at 2 h, 12 μg/mL [1, 8] of 0.307 ± 0.008 ×10⁻⁶ cm/s, a Papp A→B at 2 h, 120 μg/mL [1, 8] of 0.322 ± 0.007 ×10⁻⁶ cm/s and a Papp A→B at 2 h, 1200 μg/mL [1, 8] of 0.293 ± 0.004 ×10⁻⁶ cm/s. The Papp B→A at 2 h, 12 μg/mL [1, 8] was 0.548 ± 0.011 ×10⁻⁶ cm/s, the Papp B→A at 2 h, 120 μg/mL [1, 8] was 0.519 ± 0.008 ×10⁻⁶ cm/s and the Papp B→A at 2 h, 1200 μg/mL [1, 8] was 0.531 ± 0.012 ×10⁻⁶ cm/s. The “permeability in BCS” value ([2]; from Papp on Caco-2 cells monolayer, between high- and low-permeability controls) was “moderate-permeability”, the viability at 24 h, 1200 μg/mL [3] was > 80% and the “growth ability of Caco-2 cells” value [4] was “did not significantly affect”. For the same compound, the “permeability in BCS” value ([5]; from Peff in SPIP) was “moderate permeability”, the bioavailability [6] was “exceed 80%” and the “affinity in human DNA polymerase” value [7] was “low affinity”.

With `COCCc1ccc(OCC(O)CNC(C)C)cc1` (stereo not shown) [Metoprolol tartrate] the Papp A→B at 2 h ([1]; Caco-2) was 16 ± 0.652 ×10⁻⁶ cm/s and the Peff ([5]; control drugs, perfusion concentration 120 μg/mL, mean ± SD, n = 6) was 6.13 ± 2.49 ×10^-5 cm/s.

In the case of Lucifer yellow, the “%lucifer yellow” value ([2]; lucifer yellow 20 μg/mL, AP-BL, without GF120918, 2 h) is reported as 0.81 ± 0.03%.
